This is a sample that favours compounds with a hit; in the whole collection about 5.4% have one here.
aSyn 5UTR inh = MLPCN primary screen, SNCA 5' untranslated region | AID 1813, 2009 | 300,000 compounds, 0.82% hits | alpha-synuclein 5'UTR reporter, inhibitor activity | inhibition, % (tested at 7.5 µM); in the data active = inhibition above about 60%; inconclusive = no clear call, values can overlap the other calls;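 also: H4 neuroglioblastoma cells stably carrying SNCA 5'UTR luciferase fusion; 0% = DMSO wells and 100% = positive control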
CSC inhib = cancer stem cell viability inhibitors, primary screen, luminescence; cancer stem cell-like cells viability; inhibition, % at 7.5 µM; 300,000 compounds, 1.1% hits; in the data active = inhibition above about 75%; inconclusive = no clear call, values can overlap the other calls; tested in HMLE shEcad cells
T cruzi inh = inhibitors of intracellular T. cruzi growth, primary screen, luminescence, NIH3T3 host cells; T. cruzi beta-gal in NIH3T3, 90 h; inhibition, % (concentration not given with the values); 300,000 compounds, 1.4% hits; AID 1885, 2009;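 active = mean inhibition across valid replicates above about 55%, limit read from the data; inconclusive = mean below that limit but half or more replicates reach it; inactive = mean below it, under half of replicates reach it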;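 also: signal also drops with host cell toxicity which is not excluded here; 0% = plate median of DMSO wells and 100% = zero luminescence signal; higher percent means less beta-gal luminescence so fewer parasites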
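Test system: β-gal T. cruzi (Tulahuen C4) inside NIH/3T3 cells / Quantity: 5,000 cells/well / Measured by: luminescence from GalScreen with 0.05% NP40, read after 60 min / Medium: DMEM plus 2% FBS / Measure: parasite load inhibition, % / Reagent: Tulahuen C4 trypomastigotes, 5000/well / Schedule: co-culture of at least 90 h after 3 h attachment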
Mdm2 MdmX PPI = inhibitors of human Mdm2-MdmX association, primary screen, cell-based, luminescence, split luciferase, SaOS-2, uHTS. Protein Mdm4 (Homo sapiens) + E3 ubiquitin-protein ligase Mdm2 (Homo sapiens), …. SaOS-2 split-luciferase Mdm2/MdmX complementation. inhibition, % at 8 µM. 330,000 compounds, 3% hits;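 active = inhibition of at least 50% at 8 µM in the primary screen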
SKKanGAS inh = S. pyogenes SKKanGAS growth inhibitors in kanamycin, primary screen, streptokinase expression inhibitor project, SKKanGAS strain, BacTiter-Glo luminescence. 6 h. AID 1662, 2009. 300,000 compounds, 1.3% hits. inhibition, % at 7.5 µM;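 active = mean replicate score, as percent of positive control median, at least 50; inconclusive = mean below 50 but one replicate at or above 50; inactive = mean and every replicate below 50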;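 also: strain carries kanamycin resistance gene driven by streptokinase promoter and grows in 40 µg/ml kanamycin; loss of luminescence reflects streptokinase promoter inhibition or plain growth inhibition; 0% = median of DMSO wells and 100% = positive control at its reference dose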
Mdm2 MdmX conf = Mdm2-MdmX complex disruptors, retested hits, confirmation, luminescence, single concentration; shares compounds with Mdm2 MdmX PPI; Mdm2-MdmX binding, luminescent assay; inhibition, % at 8 µM; 10,000 compounds, 55% hits; AID 489028, 2010; in the data active = inhibition above about 40%
Full FLuc ctr = full-length luciferase signal inhibition, confirmation, counter-screen for Mdm2/MdmX interaction inhibitor project, cell-based, single concentration, SaOS-2; shares compounds with Mdm2 MdmX PPI; SaOS-2 full-length luciferase counterscreen, luminescence; inhibition, % at 8 µM; 6,200 compounds, 77% hits; AID 504607, 2011;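 active = mean inhibition at 8 µM reaching about 37%, which flags the compound as non-specific, limit read from the data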;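 also: p53-null SaOS-2 cells with luciferase driven by a doxycycline-inducible promoter; compound on cells about two nights before reading with doxycycline added after day one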
Starred values were filed as active, the others as inactive; ! = not confirmed by another sample.

How did C(=C\c1ccccc1)/C=N/Nc1nc(N2CCCCC2)nc(N2CCCCC2)n1 do in these assays?
aSyn 5UTR inh: -27; CSC inhib: 0; T cruzi inh: 16; Mdm2 MdmX PPI: 57*; SKKanGAS inh: 10; Mdm2 MdmX conf: 16

How did CCn1c(=O)cc(C(=O)OC)sc1=Nc1ccc(F)c(F)c1 do in these assays?
aSyn 5UTR inh: -18; CSC inhib: 11; T cruzi inh: 2; Mdm2 MdmX PPI: 19; SKKanGAS inh: 3

How did CCN1CCN(Cc2ccc(NC(=O)c3ccc(C)c(NC(=O)C(=O)c4c[nH]c5ccccc45)c3)cc2C(F)(F)F)CC1 do in these assays?
aSyn 5UTR inh: 112*; CSC inhib: 102*!; T cruzi inh: 48; Mdm2 MdmX PPI: 100*; SKKanGAS inh: 83*; Mdm2 MdmX conf: 93*; Full FLuc ctr: 31

Results for O=S(=O)(c1ccccc1)N(F)S(=O)(=O)c1ccccc1 ?
Mdm2 MdmX PPI: 9

How did Cc1ccccc1C(=O)NNC(=O)C(=O)N1CCCCC1 do in these assays?
aSyn 5UTR inh: 0; CSC inhib: -9; T cruzi inh: -1; Mdm2 MdmX PPI: -13; SKKanGAS inh: -2

Results for Cc1cccc(NC(=O)c2nc[nH]c2C(=O)N[C@@H](Cc2ccccc2)C(=O)OC(C)(C)C)c1 ?
aSyn 5UTR inh: -15; CSC inhib: -19; T cruzi inh: 17; Mdm2 MdmX PPI: 64*; SKKanGAS inh: 98*; Mdm2 MdmX conf: 26

How did CC(C)CN(C(=O)C1CCCO1)c1c(N)n(CC(C)C)c(=O)[nH]c1=O (stereo not given) do in these assays?
Mdm2 MdmX PPI: -1

Results for CCOC(=O)c1c(NC(=O)COC(=O)C2CC2C)sc(C)c1C (stereo not given) ?
aSyn 5UTR inh: 3; CSC inhib: 3; T cruzi inh: -6; Mdm2 MdmX PPI: 10; SKKanGAS inh: 14

Results for CCCC(=O)c1c(NCCO)cc(C)oc1=O ?
aSyn 5UTR inh: 11; CSC inhib: -9; T cruzi inh: -2; Mdm2 MdmX PPI: -9; SKKanGAS inh: 3

What do the screens show for `COc1cc(-c2nnc(NC(=O)c3ccc(S(=O)(=O)N4CCOCC4)cc3)o2)cc(OC)c1OC`?
aSyn 5UTR inh: -6; CSC inhib: 18; T cruzi inh: -23; Mdm2 MdmX PPI: 32; SKKanGAS inh: 10

What do the screens show for `Cn1c(-c2ccccc2)c(/C=N/NC(=O)c2cccnc2)c2ccccc21`?
aSyn 5UTR inh: -16; CSC inhib: -11; T cruzi inh: 9; Mdm2 MdmX PPI: 35; SKKanGAS inh: -12

What do the screens show for `Cc1[nH]nc2ncc(C(=O)c3ccccc3O)cc12`?
aSyn 5UTR inh: 20; CSC inhib: -5; T cruzi inh: 4; Mdm2 MdmX PPI: 81*; SKKanGAS inh: 27; Mdm2 MdmX conf: 81*; Full FLuc ctr: 30

How did Cc1ccc(-c2cc3c(N=O)c4ccccc4c-3n[nH]2)cc1 do in these assays?
aSyn 5UTR inh: 92*; CSC inhib: 87*; T cruzi inh: 20; Mdm2 MdmX PPI: 93*; SKKanGAS inh: 32; Mdm2 MdmX conf: 89*; Full FLuc ctr: 46*

Results for CCCC1(c2ccccc2)NC(=O)N(CC(=O)Nc2sc(-c3ccccc3)cc2C(=O)OCC)C1=O (stereo not given) ?
aSyn 5UTR inh: -7; CSC inhib: 25; T cruzi inh: 34; Mdm2 MdmX PPI: 77*; SKKanGAS inh: 6; Mdm2 MdmX conf: 55*; Full FLuc ctr: 53*

How did Cc1noc(C)c1CSc1nc2ccccc2nc1NS(=O)(=O)c1ccc(Cl)cc1 do in these assays?
aSyn 5UTR inh: 15; CSC inhib: 82*; T cruzi inh: -9; Mdm2 MdmX PPI: 63*; SKKanGAS inh: inconclusive; Mdm2 MdmX conf: -4

What do the screens show for `COc1cccc(-n2c(SCC(=O)N3CCCCC3)nc3c([nH]c4ccccc43)c2=O)c1`?
aSyn 5UTR inh: 23; CSC inhib: -3; T cruzi inh: 7; Mdm2 MdmX PPI: 79*; SKKanGAS inh: 0; Mdm2 MdmX conf: 31

Results for C/C(=N\NC(=O)c1cccc(N/N=C(\C)c2ccccc2)c1)c1ccccc1 ?
CSC inhib: 6

Results for Cc1[nH]n(-c2ccc(Br)cc2)c(=O)c1/C=N/NC(=O)c1ccccc1 ?
aSyn 5UTR inh: 47; CSC inhib: 80*; T cruzi inh: -20; Mdm2 MdmX PPI: 53*; SKKanGAS inh: 90*; Mdm2 MdmX conf: 52*; Full FLuc ctr: 47*

Results for CC(=O)c1ccc(-c2ccc(C(=O)N(C)Cc3nc4ccccc4c(=O)[nH]3)o2)cc1 ?
Mdm2 MdmX PPI: 22

Results for COc1ccccc1C(=O)O/N=C(\N)c1ccccc1Cl ?
aSyn 5UTR inh: -139; CSC inhib: 3; T cruzi inh: 2; Mdm2 MdmX PPI: 21; SKKanGAS inh: -4

What do the screens show for `Cc1csc2sc(-c3ccnc(SCC(=O)NCc4ccccc4)n3)c(C)c12`?
aSyn 5UTR inh: 15; CSC inhib: 48; T cruzi inh: 2; Mdm2 MdmX PPI: 56*; SKKanGAS inh: 18; Mdm2 MdmX conf: 59*; Full FLuc ctr: 86*

What do the screens show for `C(=C\c1ccccc1)/CSc1nnc(-c2ccccn2)n1Cc1ccco1`?
aSyn 5UTR inh: 2; CSC inhib: 52; T cruzi inh: -5; Mdm2 MdmX PPI: 59*; SKKanGAS inh: 18; Mdm2 MdmX conf: 49*; Full FLuc ctr: 87*

Results for CNC[C@H](CC1CCCCC1)NC[C@H](CO)NCC1(c2ccccc2)CC1 ?
aSyn 5UTR inh: -41; CSC inhib: 17; T cruzi inh: 7; Mdm2 MdmX PPI: 86*; SKKanGAS inh: 6; Mdm2 MdmX conf: 58*; Full FLuc ctr: 45*

Results for OC(COc1ccc(CNCCc2ccccc2F)cc1)CN1CCCCC1 (stereo not given) ?
aSyn 5UTR inh: 4; CSC inhib: 103*; T cruzi inh: 39; Mdm2 MdmX PPI: 55*; SKKanGAS inh: 0; Mdm2 MdmX conf: 40*; Full FLuc ctr: 54*

How did O=C(/C=C/c1cc([N+](=O)[O-])ccc1OC(F)F)Nc1ccc(OC(F)F)cc1 do in these assays?
aSyn 5UTR inh: -10; CSC inhib: 3; T cruzi inh: 23; Mdm2 MdmX PPI: 10; SKKanGAS inh: -12

How did Cc1ccc(S(=O)(=O)N2CCOCC2)cc1NC(=O)COC(=O)Cn1c(C)csc1=O do in these assays?
aSyn 5UTR inh: 2; CSC inhib: -2; T cruzi inh: 0; Mdm2 MdmX PPI: 11; SKKanGAS inh: 7

From PubChem BioAssay
